What was measured:
[1] = target: T1, Oxytocin receptor (Rattus norvegicus, UniProt P70536); test: Inhibition of radioligand [3H]oxytocin binding at the oxytocin (OT) receptor in rat uterine tissue
T1 sequence (P70536 whole entry): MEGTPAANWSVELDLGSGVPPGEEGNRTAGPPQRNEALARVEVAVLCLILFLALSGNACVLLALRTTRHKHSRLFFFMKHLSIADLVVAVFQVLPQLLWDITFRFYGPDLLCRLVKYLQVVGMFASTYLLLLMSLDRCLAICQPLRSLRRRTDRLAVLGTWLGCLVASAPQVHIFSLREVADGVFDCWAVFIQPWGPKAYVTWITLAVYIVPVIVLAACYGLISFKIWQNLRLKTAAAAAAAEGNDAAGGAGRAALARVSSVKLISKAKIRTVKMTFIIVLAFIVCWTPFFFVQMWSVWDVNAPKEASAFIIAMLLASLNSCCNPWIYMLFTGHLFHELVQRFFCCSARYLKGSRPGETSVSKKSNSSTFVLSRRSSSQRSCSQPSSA
Outline: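 Uteri taken from rats given diethylstilbestrol dipropionate (0.3 mg/kg ip, 18–24 h before), crude membranes. 1 nM [3H]OT (30–60 Ci/mmol), equilibrium 60 min at 22 °C in 50 mM Tris-HCl, 5 mM MgCl2, 0.1% BSA, pH 7.4. Nonspecific binding with 1 mM unlabeled OT. Filtered on glass fiber. Initial single-concentration screen, then IC50 from seven concentrations by linear regression.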

[2] = target: Vasopressin V2 receptor (Rattus norvegicus, UniProt Q00788); test: Inhibition of radioligand [3H]-AVP binding to the vasopressin V2 receptor in rat kidney tissue
Chain of Vasopressin V2 receptor (Q00788 whole entry): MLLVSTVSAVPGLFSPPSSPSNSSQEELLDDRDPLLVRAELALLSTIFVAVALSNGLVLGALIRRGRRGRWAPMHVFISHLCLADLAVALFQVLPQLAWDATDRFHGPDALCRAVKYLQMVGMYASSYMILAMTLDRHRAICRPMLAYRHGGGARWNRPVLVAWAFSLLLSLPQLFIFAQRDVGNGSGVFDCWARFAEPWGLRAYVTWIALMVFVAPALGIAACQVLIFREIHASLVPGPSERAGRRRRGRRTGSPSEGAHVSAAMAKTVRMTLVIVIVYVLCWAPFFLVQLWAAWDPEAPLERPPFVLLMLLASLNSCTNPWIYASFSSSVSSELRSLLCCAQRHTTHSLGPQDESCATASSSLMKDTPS
Outline: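 [3H]AVP (80–90 Ci/mmol) at 2 nM competed on crude membranes from male rat kidney medulla (V2 sites). Equilibrium 30 min at 30 °C in 100 mM Tris-HCl, 5 mM MgCl2, 0.1% BSA, 50 μM PMSF, 50 μg/mL bacitracin, pH 8.0. Nonspecific binding with 10 μM unlabeled AVP. Glass-fiber filtration. IC50 by linear regression of % inhibition vs log concentration, seven concentrations.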

[3] = target: Vasopressin V1 receptor (Rattus norvegicus, UniProt P48974+P30560); test: Inhibition of radioligand [3H]AVP binding to the vasopressin V1 receptor in rat liver tissue
Outline: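 Crude membranes from male rat liver (V1 sites) competed with 1 nM [3H]AVP (80–90 Ci/mmol). Equilibrium 30 min, 30 °C, buffer 100 mM Tris-HCl, 5 mM MgCl2, 0.1% BSA, 50 μM PMSF, 50 μg/mL bacitracin, pH 8.0. 10 μM unlabeled AVP for nonspecific binding. Filtration through glass-fiber filters. IC50 from linear regression over seven concentrations.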

SMILES	IC50 [1] [nM]	IC50 [2] [nM]	IC50 [3] [nM]
CC(C)[C@H](N)C(=O)NC[C@@]1(O)C[C@H]2CC[C@]1(CS(=O)(=O)N1CCC3(C=Cc4ccccc43)CC1)C2(C)C	43	4900	290
CC1(C)[C@@H]2CC[C@@]1(CS(=O)(=O)N1CCC3(CCc4ccccc43)CC1)[C@@H](NC(=O)CCN)C2	140	9600	1000
CNC1CCN([C@H]2C[C@H]3CC[C@]2(CS(=O)(=O)N2CCC4(CCc5ccccc54)CC2)C3(C)C)C1=O (stereo not given in full)	210	12000	4700
CC1(C)[C@@H]2CC[C@@]1(CS(=O)(=O)N1CCC3(CCc4ccccc43)CC1)[C@@H](NC(=O)CCc1c[nH]cn1)C2	94	21000	5800
CC(C)CC1NC(=O)N([C@H]2C[C@H]3CC[C@]2(CS(=O)(=O)N2CCC4(CCc5ccccc54)CC2)C3(C)C)C1=O (stereo not given in full)	92	4200	1200
CC1(C)[C@@H]2CC[C@@]1(CS(=O)(=O)N1CCC3(CCc4ccccc43)CC1)[C@@H](NC(=O)[C@H](N)CCC(N)=O)C2	12	5100	2300
CC1(C)[C@@H]2CC[C@@]1(CS(=O)(=O)N1CCC3(CCc4ccccc43)CC1)[C@@H](N1C(=O)NC(CN)C1=O)C2 (stereo not given in full)	35	2100	490
CC1(C)[C@@H]2CC[C@@]1(CS(=O)(=O)N1CCC3(C=Cc4ccccc43)CC1)[C@@](O)(CCNC(=O)C1=CCC(=O)N=C1)C2	49	2600	1000
CCC(C(=O)N[C@H]1C[C@H]2CC[C@]1(CS(=O)(=O)N1CCC3(CCc4ccccc43)CC1)C2(C)C)c1c[nH]cn1 (stereo not given in full)	170	15000	4000
CC1(C)[C@@H]2CC[C@@]1(CS(=O)(=O)N1CCC3(CCc4ccccc43)CC1)[C@@H](NC(=O)[C@@H](N)CCC(N)=O)C2	55	7900	2800
CC1(C)[C@@H]2CC[C@@]1(CS(=O)(=O)N1CCC3(CCc4ccccc43)CC1)[C@@H](N1C(=O)CCC1C(=O)O)C2 (stereo not given in full)	270	> 3000	> 3000
CN(C)CC(=O)NCC(=O)N[C@H]1C[C@H]2CC[C@]1(CS(=O)(=O)N1CCC3(CCc4ccccc43)CC1)C2(C)C	61	3000	> 300
CC1(C)[C@@H]2CC[C@@]1(CS(=O)(=O)N1CCC3(C=Cc4ccccc43)CC1)[C@@](O)(CCNC(=O)CC1CN3CCC1CC3)C2 (stereo not given in full)	100	6200	640
CC1(C)[C@@H]2CC[C@@]1(CS(=O)(=O)N1CCC3(CCc4ccccc43)CC1)[C@@H](NC(=O)[C@@H](N)CCS(C)(=O)=O)C2	12	2400	890
CC1(C)[C@@H]2CC[C@@]1(CS(=O)(=O)N1CCC3(C=Cc4ccccc43)CC1)[C@@](O)(CNC(=O)Cc1ccncc1)C2	35	5100	480
CC1(C)[C@@H]2CC[C@@]1(CS(=O)(=O)N1CCC3(CCc4ccccc43)CC1)[C@@H](NC(=O)Cc1ccccn1)C2	95	6500	3900
CC1(C)[C@@H]2CC[C@@]1(CS(=O)(=O)N1CCC3(CCc4ccccc43)CC1)[C@@H](NC(=O)C1CN3CCC1CC3)C2 (stereo not given in full)	29	5500	530
CC1(C)[C@@H]2CC[C@@]1(CS(=O)(=O)N1CCC3(CCc4ccccc43)CC1)[C@@H](N1CCC(N)C1=O)C2 (stereo not given in full)	60	5500	1700
CC1(C)[C@@H]2CC[C@@]1(CS(=O)(=O)N1CCC3(CCc4ccccc43)CC1)[C@@H](NC(=O)CCc1ccccc1)C2	530	> 10000	10000
CC(=O)N[C@H]1C[C@H]2CC[C@]1(CS(=O)(=O)N1CCC3(CCc4ccccc43)CC1)C2(C)C	390	26000	7600

SMILES	IC50 [1] [nM]	IC50 [2] [nM]	IC50 [3] [nM]
CC1(C)[C@@H]2CC[C@@]1(CS(=O)(=O)N1CCC3(CCc4ccccc43)CC1)[C@@H](N1C(=O)CC(CC(=O)O)C1=O)C2 (stereo not given in full)	30	2500	1600
CC1(C)[C@@H]2CC[C@@]1(CS(=O)(=O)N1CCC3(C=Cc4ccccc43)CC1)[C@@](O)(CNC(=O)c1ccncc1)C2	180	10000	1200
CC1(C)[C@@H]2CC[C@@]1(CS(=O)(=O)N1CCC3(CCc4ccccc43)CC1)[C@@H](N1C(=O)CNC1=O)C2	18	2100	1100
CC1(C)[C@@H]2CC[C@@]1(CS(=O)(=O)N1CCC3(CCc4ccccc43)CC1)[C@@H](NC(=O)CCCc1ccccc1)C2	570	> 10000	> 1000
CC1(C)[C@@H]2CC[C@@]1(CS(=O)(=O)N1CCC3(CCc4ccccc43)CC1)[C@@H](N1C(=O)NC(CC(=O)O)C1=O)C2 (stereo not given in full)	50	4100	1900
Cn1cnc(CC(=O)N[C@@H](CCC(N)=O)C(=O)N[C@H]2C[C@H]3CC[C@]2(CS(=O)(=O)N2CCC4(CCc5ccccc54)CC2)C3(C)C)c1	1.7	620	1900
CC1(C)[C@@H]2CC[C@@]1(CS(=O)(=O)N1CCC3(CCc4ccccc43)CC1)[C@@H](N1C(=O)CN(CC#N)C1=O)C2	4.2	1700	530
CC1(C)[C@@H]2CC[C@@]1(CS(=O)(=O)N1CCC3(CCc4ccccc43)CC1)[C@@H](NC(=O)C(N)CCC#N)C2 (stereo not given in full)	46	6500	1400
CC(=O)NC[C@@]1(O)C[C@H]2CC[C@]1(CS(=O)(=O)N1CCC3(C=Cc4ccccc43)CC1)C2(C)C	130	10000	> 1000
Cn1cnc(CC(=O)N(CCS(C)(=O)=O)[C@H]2C[C@H]3CC[C@]2(CS(=O)(=O)N2CCC4(CCc5ccccc54)CC2)C3(C)C)c1	6	650	320
CC1(C)[C@@H]2CC[C@@]1(CS(=O)(=O)N1CCC3(CCc4ccccc43)CC1)[C@@H](N1C(=O)CN(CC(=O)Nc3ncc[nH]3)C1=O)C2	5.9	740	500
CC(=O)N[C@@H]1C[C@H]2CC[C@]1(CS(=O)(=O)N1CCC3(CCc4ccccc43)CC1)C2(C)C	1200	> 10000	10000
CC1(C)[C@@H]2CC[C@@]1(CS(=O)(=O)N1CCC3(CCc4ccccc43)CC1)[C@@H](NC(=O)C(N)CCS(N)(=O)=O)C2 (stereo not given in full)	38	6700	4000
CC1(C)[C@@H]2CC[C@@]1(CS(=O)(=O)N1CCC3(CCc4ccccc43)CC1)[C@@H](NC(=O)c1ccccc1)C2	1000	> 10000	10000
CC1(C)[C@@H]2CC[C@@]1(CS(=O)(=O)N1CCC3(CCc4ccccc43)CC1)[C@@H](NC(=O)[C@H](N)Cc1c[nH]cn1)C2	45	5500	1500
CN(C)[C@H](Cc1c[nH]cn1)C(=O)N[C@H]1C[C@H]2CC[C@]1(CS(=O)(=O)N1CCC3(CCc4ccccc43)CC1)C2(C)C	49	3400	1700
CC1(C)[C@@H]2CC[C@@]1(CS(=O)(=O)N1CCC3(C=Cc4ccccc43)CC1)C(=O)C2	1800	> 10000	> 10000
CC1(C)[C@@H]2CC[C@@]1(CS(=O)(=O)N1CCC3(CCc4ccccc43)CC1)[C@@H](NC(=O)CCn1ccnc1)C2	140	> 3000	> 3000
CC1(C)[C@@H]2CC[C@@]1(CS(=O)(=O)N1CCC3(C=Cc4ccccc43)CC1)[C@@](O)(CCNC(=O)Cc1c[nH]cn1)C2	90	> 3000	> 300
COC(=O)CNC(=O)N[C@H]1C[C@H]2CC[C@]1(CS(=O)(=O)N1CCC3(CCc4ccccc43)CC1)C2(C)C	160	> 3000	> 3000

From ChEMBL document CHEMBL1126550, “Nanomolar-affinity, non-peptide oxytocin receptor antagonists” (J Med Chem, 1993)
